Laboratory results published in ChEMBL document CHEMBL3108704, “Novel endoperoxide-based transmission-blocking antimalarials with liver- and blood-schizontocidal activities” (ACS Med Chem Lett, 2014).
Active and inactive are the calls of the source. The calls are words filed in the database; no cut-off is given here.

Tests used:
Plasmodium berghei [1] = assay: Antisporogonic activity against GFP expressing Plasmodium berghei ANKA infected in BALB/c mouse assessed as inhibition of appearance of oocysts in Anopheles gambiae level at 25 umol/kg, ip by microscopic analysis (reference value: 83.6%); format: functional
Plasmodium berghei [2] = assay: Antimalarial activity against liver stage of Plasmodium berghei infected in human Huh7 cells after 48 hrs by luciferase assay; format: functional, organism-based; conditions: Huh-7, 48 h
Huh-7 = assay: Cytotoxicity against human HuH7 cells assessed as cell viability by Alamar Blue assay; format: cell-based
Plasmodium berghei [3] = assay: Antisporogonic activity against GFP expressing Plasmodium berghei ANKA infected in BALB/c mouse assessed as inhibition of appearance of oocysts in Anopheles gambiae level at 10 umol/kg, ip by microscopic analysis (reference value: 83.6%); format: functional
Plasmodium falciparum = assay: Antimalarial activity against chloroquine-resistant erythrocyte stage of Plasmodium falciparum W2 after 48 hrs; format: functional, organism-based; conditions: W2, 48 h
[4] = Intrinsic clearance in rat liver microsomes at 0.1 uM; format: ADME; conditions: read-out: CLH
Summary of the method: (§1)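 Compound was incubated with rat liver microsomes at 37 °C. Half-life and in vitro intrinsic clearance (μL/min/mg protein) were determined, and in vivo hepatic extraction ratio was predicted from them.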

Plasma = assay: Metabolic stability of the compound in 80% human plasma assessed as formation of primaquine and carboxyprimaquine metabolite after 3 days; format: ADME, cell-free; conditions: 72 h
[5] = Half life in rat liver microsomes at 0.1 uM; format: ADME; summary of the method: as §1
Mus musculus = assay: Toxicity in Plasmodium berghei ANKA infected C57Bl/6J mouse assessed as adverse reactions at 30 mg/kg, ip qd for 5 days measured on day 5; format: organism-based; set-up: dose 30 mg/kg, route intraperitoneal; conditions: in vivo, 120 h
Summary of the method: (§2)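 Male C57Bl/6J mice were infected with GFP-expressing P. berghei ANKA on day 0. From day 4, compound was given i.p. at 30 mg/kg b.w. once daily for 5 consecutive days. Parasitemia was monitored daily by microscopy and flow cytometry. Survival was followed to the end of the experiment, and adverse reactions were recorded.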

Plasmodium berghei [6] = assay: Antimalarial activity against GFP expressing Plasmodium berghei ANKA infected in C57Bl/6J mouse assessed as host survival at 30 mg/kg, ip qd for 5 days measured on day 5; format: functional, organism-based; set-up: dose 30 mg/kg; summary of the method: as §2
Plasmodium berghei [7] = assay: Antimalarial activity against GFP expressing Plasmodium berghei ANKA infected in C57Bl/6J mouse assessed as reduction of parasitemia at 30 mg/kg, ip qd for 5 days measured on day 5; format: functional, organism-based; set-up: dose 30 mg/kg; summary of the method: as §2

| SMILES | inhibition in vivo at 25 µmol/kg (Plasmodium berghei [1]) [%] | IC50 (Plasmodium berghei [2]) [nM] | IC50 (Huh-7) [nM] | inhibition in vivo at 10 µmol/kg (Plasmodium berghei [3]) [%] | IC50 (Plasmodium falciparum) [nM] | microsomal CLint at 0.1 µM [4] [µL/min/mg] | Stability (Plasma) | half-life at 0.1 µM [5] [min] | Activity (Mus musculus) | Activity (Plasmodium berghei [6]) | Activity (Plasmodium berghei [7]) |
| --- | --- | --- | --- | --- | --- | --- | --- | --- | --- | --- | --- |
| COc1cc(NC(C)CCCNC2CCC3(CC2)OOC2(OO3)C3CC4CC(C3)CC2C4)c2ncccc2c1 (stereo not given) | 13.3 | 330 | 8200 | 36.4 | 21.6 | – | – | – | – | – | – |
| COc1cc(NC(C)CCCNCC2CCC3(CC2)OOC2(OO3)C3CC4CC(C3)CC2C4)c2ncccc2c1 (stereo not given) | 5.9 | > 1000 | 5020 | 42.9 | 45.2 | 51.2 | Stable | 27 | – | – | – |
| COc1cc(NC(C)CCCNC(=O)CC2CCC3(CC2)OOC2(OO3)C3CC4CC(C3)CC2C4)c2ncccc2c1 (stereo not given) | 11.4 | 604 | 2570 | 66.7 | 36.5 | – | – | – | – | – | – |
| COc1cc(NC(C)CCCNC(=O)C[C@H]2O[C@@H]3O[C@]4(C)CC[C@H]5[C@H](C)CC[C@@H]([C@H]2C)[C@@]35OO4)c2ncccc2c1 (stereo not given in full) | – | 523 | – | – | 9.1 | – | – | – | – | – | – |
| COc1cc(NC(C)CCCN)c2ncccc2c1 (stereo not given) [PRIMAQUINE] | 2.2 | – | – | 35.5 | – | – | – | – | – | – | – |
| COc1cc(NC(C)CCCNC(=O)c2ccc(CO[C@H]3O[C@@H]4O[C@]5(C)CC[C@H]6[C@H](C)CC[C@@H]([C@H]3C)[C@@]46OO5)cc2)c2ncccc2c1 (stereo not given in full) | – | 67 | 73000 | – | 5.1 | – | – | – | – | – | – |
| COc1cc(NC(C)CCCNCC[C@H]2O[C@@H]3O[C@]4(C)CC[C@H]5[C@H](C)CC[C@@H]([C@H]2C)[C@@]35OO4)c2ncccc2c1 (stereo not given in full) | – | > 1000 | 32800 | – | 9.3 | – | – | – | – | – | – |
| COc1cc(NC(C)CCCNC(=O)C2CCC3(CC2)OOC2(OO3)C3CC4CC(C3)CC2C4)c2ncccc2c1 (stereo not given) | 0 | 538 | > 100000 | 68.6 | 21.1 | 133 | Stable | 10 | Non-toxic | Active | Active |
| COc1cc(NC(C)CCCNCc2ccc(CO[C@H]3O[C@@H]4O[C@]5(C)CC[C@H]6[C@H](C)CC[C@@H]([C@H]3C)[C@@]46OO5)cc2)c2ncccc2c1 (stereo not given in full) | – | 155 | – | – | 12.5 | – | – | – | – | – | – |
| CCOC(=O)C1CCC2(CC1)OOC1(OO2)C2CC3CC(C2)CC1C3 (stereo not given) | – | > 10000 | – | – | 128 | – | – | – | – | – | – |
| C[C@@H]1CC[C@H]2[C@@H](C)C(=O)O[C@@H]3O[C@@]4(C)CC[C@@H]1[C@]32OO4 [ARTEMISININ] | – | > 10000 | – | – | 8.2 | – | – | – | – | – | – |
